# Screening results as filed in PubChem.
# This is a sample that favours compounds with a hit; in the whole collection about 3.1% have one here.
# Apaf1 inhib: blocks human Apaf-1 apoptosome activity; O14727; reconstituted apoptosome caspase-3 activity, DEVD-Rh110 fluorescence; inhibition, % at 20 µM; actives 0.71% (n = 330,000); AID 489030; active means inhibition of at least 40% at 20 µM;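 further: plate controls were DMSO wells for no effect and DEVD-CHO caspase inhibitor wells for full effect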
# Target sequence (O14727 whole entry, looked up): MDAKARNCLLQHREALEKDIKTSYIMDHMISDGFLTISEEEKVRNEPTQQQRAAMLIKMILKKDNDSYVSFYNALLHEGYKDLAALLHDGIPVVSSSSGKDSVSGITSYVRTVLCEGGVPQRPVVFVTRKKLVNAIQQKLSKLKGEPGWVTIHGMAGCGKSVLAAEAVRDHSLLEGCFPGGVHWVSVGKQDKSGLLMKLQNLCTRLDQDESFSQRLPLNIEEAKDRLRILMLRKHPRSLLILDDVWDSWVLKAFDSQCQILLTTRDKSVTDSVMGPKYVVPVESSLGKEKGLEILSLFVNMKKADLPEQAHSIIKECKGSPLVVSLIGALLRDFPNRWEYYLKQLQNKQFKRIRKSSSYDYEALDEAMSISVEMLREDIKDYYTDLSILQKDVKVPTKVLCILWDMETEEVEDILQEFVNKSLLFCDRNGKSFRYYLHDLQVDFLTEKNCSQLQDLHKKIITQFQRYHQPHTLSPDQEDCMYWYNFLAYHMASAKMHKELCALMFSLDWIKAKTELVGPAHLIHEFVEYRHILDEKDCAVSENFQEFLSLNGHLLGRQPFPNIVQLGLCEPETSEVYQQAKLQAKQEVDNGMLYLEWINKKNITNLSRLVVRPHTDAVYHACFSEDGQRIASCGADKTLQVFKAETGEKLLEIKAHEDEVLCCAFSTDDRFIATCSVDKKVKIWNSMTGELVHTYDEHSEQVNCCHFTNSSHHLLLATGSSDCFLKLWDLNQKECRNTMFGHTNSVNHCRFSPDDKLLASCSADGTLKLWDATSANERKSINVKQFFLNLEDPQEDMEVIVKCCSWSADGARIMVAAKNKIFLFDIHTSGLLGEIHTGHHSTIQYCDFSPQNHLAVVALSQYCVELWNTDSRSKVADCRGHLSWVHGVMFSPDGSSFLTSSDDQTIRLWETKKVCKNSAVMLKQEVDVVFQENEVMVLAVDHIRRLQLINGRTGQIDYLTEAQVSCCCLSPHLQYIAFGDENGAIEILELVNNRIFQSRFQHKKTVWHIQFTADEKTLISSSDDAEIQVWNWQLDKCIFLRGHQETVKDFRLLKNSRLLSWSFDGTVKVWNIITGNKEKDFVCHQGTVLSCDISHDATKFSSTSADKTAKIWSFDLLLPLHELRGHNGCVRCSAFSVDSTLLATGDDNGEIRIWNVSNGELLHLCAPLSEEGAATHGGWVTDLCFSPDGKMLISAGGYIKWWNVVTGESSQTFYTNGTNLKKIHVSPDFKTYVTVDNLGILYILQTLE
#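 Material: reconstituted apoptosome with Apaf-1, cytochrome c, caspase-9, procaspase-3, dATP. Technique: Rh110 fluorescence intensity. Buffer or medium: pH 7.5 Hepes buffer with CHAPS, BSA, DTT. Times: 30 min plus 50 min, RT.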
# MEKK2mut PB1 HTS: signal of MEK5 binding to mutant human MEKK2 PB1 domain; bead flow cytometry, Alexa488-MEK5 binding to MEKK2 mutant; percent response, % at 10 µM; actives 0.35% (n = 290,000); AID 1530; in the data active means percent response above about 24%, passing the limit was not always enough
# UBC13 polyUb: inhibitors of human UBC13 polyubiquitin chain formation. TR-FRET. AID 485273. P61088. actives 0.47% (n = 330,000). inhibition, % at 20 µM; in the data active means inhibition above about 45%, passing the limit was not always enough
# MEKK2wt PB1 HTS: raises or lowers MEK5 binding to wildtype human MEKK2 PB1 domain; AID 1531; binding response (% of control), % at 10 µM; actives 1.1% (n = 290,000); Q9Y2U5; bead flow cytometry, Alexa488-MEK5 binding to MEKK2 WT; actives lie on both sides; in the data active means binding response below about 67% or above about 130%
# MEKK3 PB1 HTS: MEKK3-MEK5 PB1 interaction, increase or decrease. bead-based flow cytometry, Alexa488-MEK5 binding to MEKK3; actives lie on both sides; 0 = blocked by unlabeled MEK5, 100 = vehicle. binding response (% of control), % at 10 µM. actives 1.4% (n = 290,000). AID 1529;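 active means binding response more than 3 SD above or below the average of its plate-row segment, actives on both sides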;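 further: Alexa488 bead fluorescence after subtracting the streptavidin-only scavenger bead signal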
# PREPL inhibitor: inhibits the human prolyl oligopeptidase-like enzyme; Q4J6C6; actives 0.68% (n = 320,000); inhibition, % at 5.96 µM; AID 2751; recombinant PREPL, fluorescence polarization activity-based probe; in the data active means inhibition above about 43%;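 further: 0% = enzyme with DMSO and 100% = wells lacking enzyme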
# MEKK2wt confirm: raises or lowers MEK5 binding to wildtype human MEKK2, retest | shares compounds with MEKK3 PB1 HTS | actives 2.4% (n = 5,900) | bead flow cytometry, Alexa488-MEK5 binding to MEKK2 WT; actives lie on both sides | AID 1892 | binding response (% of control), % at 10 µM; in the data active means binding response below about 16% or above about 210%; inactive means in between
# MEKK2mut-MEK5: signal of MEK5 binding to mutant human MEKK2, retest; shares compounds with MEKK3 PB1 HTS; bead flow cytometry, Alexa488-MEK5 binding to MEKK2 mutant; percent response, % at 10 µM; actives 2% (n = 5,900); AID 1893; in the data active means percent response mostly above about 71%, no sharp cut-off; inactive means mostly below about 38%;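 further: higher means compound restores mutant binding toward wildtype level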
# MEKK3 confirm: MEKK3-MEK5 PB1 inhibition, single concentration confirmation; shares compounds with MEKK3 PB1 HTS; bead flow cytometry, Alexa488-MEK5 binding to MEKK3; stronger effect = lower value; binding response (% of control), % at 10 µM; actives 1.8% (n = 5,900); AID 1894;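 active means binding response below 72% of control, or above a set upper limit, though filed actives all read lower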;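 further: 100% = DMSO only wells and 0% = binding blocked by excess unlabeled MEK5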
# Active calls of the source: *; x = no result shown; [ ] = remark or other dose.
SMILES,Apaf1 inhib,MEKK2mut PB1 HTS,UBC13 polyUb,MEKK2wt PB1 HTS,MEKK3 PB1 HTS,PREPL inhibitor,MEKK2wt confirm,MEKK2mut-MEK5,MEKK3 confirm
Cc1ccc(-n2c(N)c(S(=O)(=O)c3ccccc3)c3nc4ccccc4nc32)cc1,8,-5,0,95,101,0,x,x,x
CCOC(=O)C1CCN(S(=O)(=O)c2ccc(OC)c(Cl)c2Cl)CC1,-3,-5,9,88,82*[inhibitor],5,103,2,102
O=C(Nc1cc(Cl)ccc1N1CCOCC1)c1cccnc1Cl,-16,-3,8,96,95,5,x,x,x
CCC(=O)Oc1ccc(C(=O)Nc2c[nH]c(=O)[nH]c2=O)cc1,-5,-1,2,92,69*[inhibitor],-3,97,-5,103
Cc1ccc(OCCn2c(=O)oc3ccc(C)cc32)cc1,12,-10,-2,98,94,-9,x,x,x
COC(=O)c1c(C)[nH]c(O)c1C=Nc1ccc(Oc2ccccc2)cc1,10,-5,-10,80,81,0,x,x,x
COc1cccc(NC(=O)c2ccccc2Oc2ccccc2)c1,6,3,11,104,102,-5,x,x,x
CNC(=O)C(=O)Nc1c(C)cc(C)cc1C,9,1,-3,111,134*,3,-1.0*[inhibitor],-29,0.0*
O=C(NC(=S)N1CCOCC1)C12CCC3CC(CC(C3)C1)C2,-8,2,9,99,134*,-2,96,-4,100
CS(=O)(=O)Nc1ccc(C2=NN(C(=O)CCCC(=O)O)C(c3cccs3)C2)cc1 (centres undefined),6,4,14,108,106,-3,x,x,x
COc1ccc(-c2nc(CSCC(=O)NC3CCCc4ccccc43)c(C)o2)cc1OC (centres undefined),8,-1,0,108,105,-10,x,x,x
Cc1ccc(Oc2ccc(OCC(=O)NC3CCS(=O)(=O)C3)cc2)cc1 (centres undefined),5,-1,-4,103,101,22,x,x,x
COc1cccc(-c2cc(C(F)(F)F)n3nc(N)nc3n2)c1,-44,10,2,106,105,-5,x,x,x
COc1ccc(CNC(=O)C(C)N2C(=O)COc3ccc(C)cc32)c(OC)c1 (centres undefined),2,-3,4,100,104,7,x,x,x
COC(=O)C(F)(F)Sc1c(C)[nH]c2ccccc12,3,-8,0,86,79*[inhibitor],0,105,9,106
COc1ccc(-n2cc(CNCc3cnc4ccccn34)c(-c3cccc(F)c3)n2)cc1,22,59*,18,170*,106,8,151,41,116
CN(C)c1ccc(/C=C2\SC(=S)N(Nc3ncc(C(F)(F)F)cc3Cl)C2=O)cc1,-6,309*,-282,305*,97,-22,34,-35,56*
O=C(CSc1nnc(-c2ccco2)o1)N1c2ccccc2CCc2ccccc21,10,-11,5,85,80*[inhibitor],8,102,7,101
CCN(CC(=O)Nc1ccc(NC(C)=O)cc1)C(=O)/C=C/c1cn(-c2ccccc2)nc1-c1cccs1,24,x,9,x,x,6,x,x,x
CCOC(=O)C1=C(COC(=O)c2ccccc2[N+](=O)[O-])NC(=O)NC1C (centres undefined),3,x,7,x,x,9,x,x,x
CNC(=O)C(=O)NCCN1CCN(S(=O)(=O)c2ccc3ccccc3c2)CC1,12,1,-8,108,110,x,x,x,x
COc1ccc(/C=C(/NC(=O)c2ccccc2)C(=O)N2CCCC2)cc1,4,-1,2,98,102,10,x,x,x
O=C(COC(=O)c1cc(Cl)ccc1O)NCCNC(=O)COC(=O)c1cc(Cl)ccc1O,2,-3,22,97,98,-4,x,x,x
CC1CCN(S(=O)(=O)c2ccc(S(=O)(=O)NCC(=O)C(C)(C)C)cc2)CC1,-27,-22,-11,32*[inhibitor],23*[inhibitor],10,96,-7,99
COC(=O)CCCCCN1C(=O)/C(=C\c2ccncc2)SC1=S,12,1,-4,97,99,-1,x,x,x
SMILES,Apaf1 inhib,MEKK2mut PB1 HTS,UBC13 polyUb,MEKK2wt PB1 HTS,MEKK3 PB1 HTS,PREPL inhibitor,MEKK2wt confirm,MEKK2mut-MEK5,MEKK3 confirm
Cc1c(Cl)cccc1NC(=O)c1ccc(-n2ccnc2)nc1,14,-14,-6,50*[inhibitor],49*[inhibitor],19,103,3,100
CCN(C(=O)c1cn(C)c(=O)c2cc(OC)c(OC)cc12)c1cc(C)ccc1C,5,-9,-8,-2.0*[inhibitor],1.0*[inhibitor],-3,98,-5,102
Cc1c(NS(=O)(=O)c2ccccc2)c(=O)n(-c2ccccc2)n1C,-2,7,2,124,126*,-4,92,-8,97
O=C(O)c1cccc(N2C(=O)c3cccc(Oc4ccc(Cl)cc4)c3C2=O)c1,5,-1,-31,101,131*,1,93,-6,96
CCN(CC)CCNC(=O)c1ccc(NC(=O)c2cccc(S(=O)(=O)N3c4ccccc4CC3C)c2)cc1 (centres undefined),31,37*,43,174*,105,-16,135,20,108
Cc1ccc(-n2cc(CNCCCn3ccnc3C)c(-c3ccc(F)cc3)n2)cc1,9,178*,27,306*,115,13,204,77*,116
NC(N)=N/N=C/c1ccc(Cl)cc1Cl,0,42,0,155*,129*,17,122,18,108
Cc1ccc(Nc2cc(C)nc3ccccc23)c(C)c1,-4,x,0,x,x,38,x,x,x
Cc1ccc(NC(=O)CSc2nnc(-c3cccs3)o2)cc1S(=O)(=O)N1CCCCC1,7,0,5,105,135*,1,99,4,105
Cc1csc(SCC(=O)NCCc2ccc(Cl)cc2Cl)n1,-4,-1,7,95,69*[inhibitor],-4,100,2,101
CCOC(=O)c1nc2ccccc2s1,-9,-69,3,2.0*[inhibitor],2.0*[inhibitor],3,102,1,103
COc1ccc(CC(=O)OCC(=O)NCc2ccccc2Cl)cc1,1,5,-3,136,151*,-3,107,4,105
COc1ccc(OC)c(-n2c(=O)c3ccccc3c3ccccc3c2=O)c1,19,0,-16,99,72*[inhibitor],11,98,1,98
